Source: ChEMBL document CHEMBL1121590, “Synthesis and enzymatic and inotropic activity of some new 8-substituted and 6,8-disubstituted derivatives of adenosine cyclic 3',5'-monophosphate” (J Med Chem, 1980)
Activity calls are given as the source filed them. No cut-off for these calls is given here.

How the values were obtained:
Canis familiaris [1] = assay: Inotropic change in blood pressure (systolic/diastolic mmHg) in anesthetized dog; -8/-25; assay type: functional, organism-based; settings: Canis lupus familiaris; Artery
Procedure, shortened: (§1)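 Adult mongrel dogs of either sex, induced with sodium methohexital and maintained on methoxyflurane, breathing spontaneously at 37 ± 1 °C. The right atrium was electrically paced, and the pacer was switched off periodically to obtain spontaneous rate. Dose was 3.1 mg/kg iv via the femoral vein. Catheter-tip transducers recorded aortic and LV pressure; LV dP/dt max indexed contractility. BP and rate were taken at the time of maximal % change in dP/dt max. 1–4 dogs were used per compound.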

Canis familiaris [2] = assay: Evaluated for dP/dt max in anesthetized dogs; assay type: functional, Canis lupus familiaris; procedure, shortened: as §1
Phosphodiesterase 4 = Phosphodiesterase 4 (Homo sapiens, UniProt P27815+Q08499+Q07343+Q08493); settings: Oryctolagus cuniculus; Kidney
Canis familiaris [3] = assay: Change in heart rate (beats/min) in anesthetized dog; assay type: functional, Canis lupus familiaris; procedure, shortened: as §1
[4] = Inhibition of cAMP phosphodiesterase preparation from rabbit lung at a substrate concentration of 0.14 uM
Canis familiaris [5] = assay: Inotropic change in blood pressure (systolic/diastolic mmHg) in anesthetized dog; -4/-9; assay type: functional, organism-based; settings: Canis lupus familiaris; Artery; procedure, shortened: as §1
Canis familiaris [6] = assay: Inotropic change in blood pressure (systolic/diastolic mmHg) in anesthetized dog; 0/-6; assay type: functional, Canis lupus familiaris, Artery; procedure, shortened: as §1
Canis familiaris [7] = assay: Inotropic change in blood pressure (systolic/diastolic mmHg) in anesthetized dog; -6/-22; assay type: functional, organism-based; settings: Canis lupus familiaris; Artery; procedure, shortened: as §1
Canis familiaris [8] = assay: Inotropic change in blood pressure (systolic/diastolic mmHg) in anesthetized dog; 2/-5; assay type: functional, organism-based; settings: Canis lupus familiaris; Artery; procedure, shortened: as §1
Canis familiaris [9] = assay: Inotropic change in blood pressure (systolic/diastolic mmHg) in anesthetized dog; 6/-19; assay type: functional, organism-based; settings: Canis lupus familiaris; Artery; procedure, shortened: as §1

Hydrolysis (Phosphodiesterase 4)	I50 [4]	SMILES	Change (Canis familiaris [1])	Change (Canis familiaris [2])	Change (Canis familiaris [3])	Change (Canis familiaris [5])	Change (Canis familiaris [6])	Change (Canis familiaris [7])	Change (Canis familiaris [8])	Change (Canis familiaris [9])
< 0.05	120 µM	CNc1ncnc2c1nc(SCc1ccccc1)n2[C@@H]1O[C@@H]2COP(=O)(O)O[C@H]2[C@H]1O	–	71%	0 beats/min	–	0%	–	–	–
< 0.05	2.5 µM	CCNc1ncnc2c1nc(SCc1ccccc1)n2[C@@H]1O[C@@H]2COP(=O)(O)O[C@H]2[C@H]1O	–	80%	10 beats/min	–	–	inactive	–	–
< 0.05	3.6 µM	CCCNc1ncnc2c1nc(SCc1ccccc1)n2[C@@H]1O[C@@H]2COP(=O)(O)O[C@H]2[C@H]1O	–	127%	24 beats/min	–	–	–	–	inactive

Further lines, the compound ahead of its results:

SMILES	Hydrolysis (Phosphodiesterase 4)	I50 [4]	Change (Canis familiaris [1])	Change (Canis familiaris [2])	Change (Canis familiaris [3])	Change (Canis familiaris [5])	Change (Canis familiaris [6])	Change (Canis familiaris [7])	Change (Canis familiaris [8])	Change (Canis familiaris [9])
CN(C)c1ncnc2c1nc(SCc1ccccc1)n2[C@@H]1O[C@@H]2COP(=O)(O)O[C@H]2[C@H]1O	< 0.05	–	inactive	61%	15 beats/min	–	–	–	–	–
CCN(CC)c1ncnc2c1nc(SCc1ccccc1)n2[C@@H]1O[C@@H]2COP(=O)(O)O[C@H]2[C@H]1O	< 0.05	3.6 µM	–	45%	5 beats/min	inactive	–	–	–	–
CCCCNc1ncnc2c1nc(SCc1ccccc1)n2[C@@H]1O[C@@H]2COP(=O)(O)O[C@H]2[C@H]1O	< 0.05	20 µM	–	84%	0 beats/min	–	–	–	inactive	–
